Several values for one entry are separate records, joined by “and”; a condition that tells them apart may be missing. Equal values may be shown once.
How the values were obtained:
[1] = tested on: Canis familiaris; experiment: Heart rate measured in canine 24-h Infarction model at an cumulative intravenous dose of 2.4 uM/kg; type: functional, Canis lupus familiaris
How it was run: (§1)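 Male mongrel dogs (16-22 kg) with LAD permanently ligated in two stages; studied 24 h later. […] given IV in sequential doses to cumulative 0.24, 0.72, 2.4 µmol/kg. Saline controls (n=8) received vehicle, then a single IV 2.4 µmol/kg dose at the end. Measurements taken at baseline and 15 min after each dose. Means ± SEM, paired t-test, p ≤ 0.05.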

[2] = tested on: Canis familiaris; experiment: QT interval measured in canine 24-h Infarction model at an cumulative intravenous dose of 0.24 uM/kg; type: functional, Canis lupus familiaris
How it was run: (§2)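 Dogs 24 h after two-stage LAD ligation. Compound in saline given iv in sequential doses (cumulative 0.24, 0.72, 2.4 µmol/kg); saline controls then given a single 2.4 µmol/kg iv dose. HR, IVR, BP, QT, spontaneous arrhythmias/min, ERPs and MAPD90 measured at baseline and 15 min after each dose. Means ± SEM, paired t-test, p≤0.05.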

[3] = species on record: Canis familiaris; experiment: Heart Rate measured in canine just after inducing atrial flutter (AFL) termination by the compound; type: functional, Canis lupus familiaris
[4] = tested on: Canis familiaris; experiment: Atrial MAPD90 measured in canine 24-h Infarction model at an cumulative intravenous dose of 2.4 uM/kg; type: functional, Canis lupus familiaris, Cardiac atrium; how it was run: as §1
[5] = tested on: Canis familiaris; experiment: QT interval measured in canine just after inducing atrial flutter (AFL) termination by the compound at a dose of 2.4 uM/kg; type: functional, Canis lupus familiaris, Heart
How it was run: (§3)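 Conscious, sling-restrained dogs with chronically implanted electrodes, studied after 2 weeks of recovery. Sustained AFL (>5 min) induced. Compound in saline given iv every 5 min to cumulative 0.024-12.0 µmol/kg. At AFL termination, HR, QT (paced cycle length 300 ms), AERP and VERP measured. Measurements then taken 3 min after each further dose. Significance p≤0.05 vs baseline.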

[6] = tested on: Canis familiaris; experiment: Number of canine in which arrhythmias could not be induced at an cumulative intravenous dose of 0.72 uM/kg; type: functional, Canis lupus familiaris
How it was run: (§4)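 Male mongrel dogs (16-22 kg) with LAD ligated in two stages, studied 24 h later. Programmed electrical stimulation at baseline and 15 min after each iv dose in saline (cumulative 0.24, 0.72, 2.4 µmol/kg). Saline controls then received a single 2.4 µmol/kg iv dose. Responses scored as NI (≤15 beats), NSVT (>15 beats, ends within 30 s), SVT (>30 s, needing pacing or cardioversion) or VF. A positive response was repeated.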

[7] = species on record: Canis familiaris; experiment: Ventricular effective refractory period ([…]) measured in canine just after inducing atrial flutter (AFL) termination by the compound; type: functional, Canis lupus familiaris, Heart
How it was run: (§5)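 Conscious dogs, loosely restrained in a sling, with exteriorized electrode leads, studied 2 weeks after instrumentation. AFL was induced and counted as sustained if it lasted 5 min. Compound in saline given intravenously every 5 min to cumulative 0.024-12.0 µmol/kg. VERP was measured at AFL termination and 3 min after each dose. Results are means ± SEM versus baseline, p ≤ 0.05.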

[8] = tested on: Canis familiaris; experiment: Number of canine in which nonsustained ventricular tachycardia (NSVT) was observed in PES-induced arrhythmias at an cumulative intravenous dose of 0.24 uM/kg; type: functional, Canis lupus familiaris, Cardiac ventricle; how it was run: as §4
[9] = tested on: Canis familiaris; experiment: Heart Rate measured in canine just after inducing atrial flutter (AFL) termination by the compound at a dose of 9.6 uM/kg; type: functional, Canis lupus familiaris
[10] = tested on: Canis familiaris; experiment: Ventricular effective refractory (VEPR) period measured in canine 24-h Infarction model at an cumulative intravenous dose of 0.72 uM/kg; type: functional, Canis lupus familiaris, Heart
How it was run: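 Male mongrel dogs (16-22 kg) with LAD permanently ligated in two stages, studied 24 h after ligation. Compound given in saline (6.0 µmol/mL) as sequential intravenous doses to reach cumulative 0.24, 0.72 and 2.4 µmol/kg. VERP and other measurements taken at baseline and 15 min after each dose. Saline-dosed dogs served as controls. Results are means ± SEM, paired t-test, p ≤ 0.05.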

[11] = species on record: Canis familiaris; experiment: Atrial effective refractory period (AERP) measured in canine just after inducing atrial flutter (AFL) termination by the compound; type: functional, Canis lupus familiaris, Heart
[12] = tested on: Canis familiaris; experiment: Number of canine in which arrhythmias could not be induced at an single intravenous dose of 2.4 uM/kg; type: functional, Canis lupus familiaris; how it was run: as §4
[13] = tested on: Canis familiaris; experiment: Atrial effective refractory period (AERP) measured in canine just after inducing atrial flutter (AFL) termination by the compound at a dose of 0.6 umol/kg; type: functional, Canis lupus familiaris, Heart
[14] = tested on: Canis familiaris; experiment: Atrial effective refractory period (AERP) measured in canine just after inducing atrial flutter (AFL) termination by the compound at a dose of 7.2 uM/kg; type: functional, Canis lupus familiaris, Heart
[15] = species on record: Canis familiaris; experiment: Atrial flutter cycle length (AFCLl) measured in canine just after inducing atrial flutter (AFL) termination by the compound; type: functional, Canis lupus familiaris, Heart
[16] = tested on: Canis familiaris; experiment: QT interval measured in canine 24-h Infarction model at an cumulative intravenous dose of 2.4 uM/kg; type: functional, Canis lupus familiaris; how it was run: as §2
[17] = tested on: Canis familiaris; experiment: QT interval measured in canine just after inducing atrial flutter (AFL) termination by the compound at a dose of 4.8 uM/kg; type: functional, Canis lupus familiaris, Heart; how it was run: as §3
[18] = tested on: Canis familiaris; experiment: Number of canine in which sustained ventricular tachycardia (SVT) was observed in PES-induced arrhythmias at an cumulative intravenous dose of 0.24 uM/kg; type: functional, Canis lupus familiaris, Cardiac ventricle; how it was run: as §4
[19] = tested on: Canis familiaris; experiment: Spontaneous arrhythmias measured in canine 24-h Infarction model at an cumulative intravenous dose of 0.72 uM/kg; type: functional, Canis lupus familiaris; how it was run: as §2
[20] = tested on: Canis familiaris; experiment: Number of canine in which arrhythmias could not be induced at an cumulative intravenous dose of 0.24 uM/kg; type: functional, Canis lupus familiaris; how it was run: as §4
[21] = tested on: Canis familiaris; experiment: QT interval measured in canine just after inducing atrial flutter (AFL) termination by the compound at a dose of 12.0 uM/kg; type: functional, Canis lupus familiaris, Heart; how it was run: as §3
[22] = tested on: Canis familiaris; experiment: QT interval measured in canine just after inducing atrial flutter (AFL) termination by the compound at a dose of 7.2 uM/kg; type: functional, Canis lupus familiaris, Heart; how it was run: as §3
[23] = tested on: Canis familiaris; experiment: QT interval measured in canine just after inducing atrial flutter (AFL) termination by the compound at a dose of 1.2 uM/kg; type: functional, Canis lupus familiaris, Heart; how it was run: as §3
[24] = tested on: Canis familiaris; experiment: Idioventricular heart rate (IVR) measured in canine 24-h Infarction model at an cumulative intravenous dose of 2.4 uM/kg; type: functional, Canis lupus familiaris; how it was run: as §1
[25] = tested on: Canis familiaris; experiment: Spontaneous arrhythmias measured in canine 24-h Infarction model at an cumulative intravenous dose of 2.4 uM/kg; type: functional, Canis lupus familiaris; how it was run: as §2
[26] = tested on: Canis familiaris; experiment: Idioventricular heart rate (IVR) measured in canine 24-h Infarction model at an cumulative intravenous dose of 0.72 uM/kg; type: functional, Canis lupus familiaris; how it was run: as §1
[27] = tested on: Canis familiaris; experiment: Heart Rate measured in canine just after inducing atrial flutter (AFL) termination by the compound at a dose of 1.2 uM/kg; type: functional, Canis lupus familiaris
[28] = tested on: Canis familiaris; experiment: Ventricular effective refractory (VEPR) period measured in canine 24-h Infarction model at a single intravenous dose of 2.4 uM/kg; type: functional, Canis lupus familiaris, Heart; how it was run: as §2
[29] = tested on: Canis familiaris; experiment: Ventricular MAPD90 measured in canine 24-h Infarction model at an cumulative intravenous dose of 2.4 uM/kg; type: functional, Canis lupus familiaris, Heart; how it was run: as §2
[30] = tested on: Canis familiaris; experiment: Number of canine in which ventricular fibrillation (VF) was observed in PES-induced arrhythmias at an cumulative intravenous dose of 2.4 uM/kg; type: functional, Canis lupus familiaris, Cardiac ventricle; how it was run: as §4
[31] = tested on: Canis familiaris; experiment: QT interval measured in canine 24-h Infarction model at a single intravenous dose of 2.4 uM/kg; type: functional, Canis lupus familiaris; how it was run: as §2
[32] = tested on: Canis familiaris; experiment: Number of canine in which arrhythmias could not be induced at an cumulative intravenous dose of 2.4 uM/kg; type: functional, Canis lupus familiaris; how it was run: as §4
[33] = tested on: Canis familiaris; experiment: Ventricular effective refractory period ([…]) measured in canine just after inducing atrial flutter (AFL) termination by the compound at a dose of 1.2 uM/kg; type: functional, Canis lupus familiaris, Heart; how it was run: as §5

Which results are given for `CCN(CCCCCC(C)(C)F)CCC[C@H](O)c1ccc(NS(C)(=O)=O)cc1.O=C(O)/C=C/C(=O)O`?
HR [1]: 135 beats min-1; QT interval [2]: 211 ms; HR [3]: 108 beats min-1; Atrial MAPD90 [4]: 163 ms; QT interval [5]: 213 ms; No. of canine [6]: 9; VERP [7]: 138 ms; No. of canine [8]: 2; HR [9]: 114 beats min-1; VERP [10]: 170 ms; AERP [11]: 149 ms; No. of canine [12]: 7; AERP [13]: 153 ms; AERP [14]: 162 ms; AFLCl [15]: 165 ms; QT interval [16]: 240 ms; QT interval [17]: 207 ms; No. of canine [18]: 1; PVCs [19]: 68 number min-1 and 57 number min-1; No. of canine [20]: 8; QT interval [21]: 200 ms; QT interval [22]: 205 ms; QT interval [23]: 212 ms; IVR [24]: 124 beats min-1; PVCs [25]: 73 number min-1; IVR [26]: 130 beats min-1; HR [27]: 114 beats min-1; VERP [28]: 180 ms; Ventricular MAPD90 [29]: 185 ms; No. of canine [30]: 0; QT interval [31]: 238 ms; No. of canine [32]: 10; VERP [33]: 144 ms

— ChEMBL document CHEMBL1134641, “Progress toward the development of a safe and effective agent for treating reentrant cardiac arrhythmias: synthesis and evaluation of ibutilide analogues with enhanced metabolic stability and diminished proarrhythmic potential” (2001)
